Results as given in ChEMBL document CHEMBL2413060, “Synthesis, biological evaluation and molecular docking studies of some pyrimidine derivatives” (2013).

Legend:
Assay type in all cases: functional
NCI-H522 = experiment: Cytotoxicity against human NCI-H522 cells assessed as growth inhibition at 10 uM; details: read-out: GI
Summary of the method: (§1)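 Single-dose screen on human tumour cell lines. Growth of treated cells is expressed as percent of untreated growth, plotted as a mean graph, and reported as percent growth inhibition.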

UACC-62 [1] = experiment: Cytotoxicity against human UACC62 cells
Summary of the method: (§2)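 Five-dose in vitro screen across the full sixty-cell human tumour line panel. Three response parameters were derived from the dose-response data: GI50, TGI and LC50, expressed in μM/l.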

MDA-MB-231 = experiment: Cytotoxicity against human MDA-MB-231 cells
Summary of the method: (§3)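 Five-dose in vitro screen on the full sixty human tumour cell line panel. Three response parameters derived per cell line: GI50, TGI and LC50, given in μM.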

SN12C = experiment: Cytotoxicity against human SN12C cells; summary of the method: as §3
CCRF-CEM = experiment: Cytotoxicity against human CCRF-CEM cells
SF-539 = experiment: Cytotoxicity against human SF539 cells; summary of the method: as §3
HCT-116 = experiment: Cytotoxicity against human HCT116 cells
CAKI-1 = experiment: Cytotoxicity against human Caki1 cells
KM12 = experiment: Cytotoxicity against human KM12 cells
PC-3 [2] = experiment: Cytotoxicity against human PC3 cells; summary of the method: as §3
A549 = experiment: Cytotoxicity against human A549/ATCC cells
Candida albicans = experiment: Antifungal activity against Candida albicans ATCC 2091 assessed as diameter of inhibition zone at 1 mg/ml after 48 hrs by cup diffusion method (reference value: 22 mm); details: ATCC 2091, 48 h, read-out: DIZ
UO-31 [3] = experiment: Cytotoxicity against human UO31 cells assessed as growth inhibition at 10 uM; details: read-out: GI
Summary of the method: (§4)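 Single-dose screen in a sixty-cell human tumour line panel; percent growth of treated cells relative to untreated was read and reported as percentage growth inhibition, shown as a mean graph. Compounds meeting the threshold inhibition criteria went on to five-dose testing.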

SF-268 = experiment: Cytotoxicity against human SF268 cells; summary of the method: as §3
MDA-MB-435 = experiment: Cytotoxicity against human MDA-MB-435 cells; summary of the method: as §3
HOP-62 [4] = experiment: Cytotoxicity against human HOP62 cells assessed as growth inhibition at 10 uM; details: read-out: GI
DU-145 = experiment: Cytotoxicity against human DU145 cells
PC-3 [5] = experiment: Cytotoxicity against human PC3 cells assessed as growth inhibition at 10 uM; details: read-out: GI; summary of the method: as §1
OVCAR-4 = experiment: Cytotoxicity against human OVCAR4 cells; summary of the method: as §3
HOP-92 = experiment: Cytotoxicity against human HOP92 cells
A498 [6] = experiment: Cytotoxicity against human A498 cells assessed as growth inhibition at 10 uM; details: read-out: GI
RPMI-8226 = experiment: Cytotoxicity against human RPMI8226 cells assessed as growth inhibition at 10 uM; details: read-out: GI; summary of the method: as §1
SNB-19 = experiment: Cytotoxicity against human SNB19 cells; summary of the method: as §3
SR = experiment: Cytotoxicity against human SR cells; summary of the method: as §3
Shigella flexneri = experiment: Antibacterial activity against Shigella flexneri ATCC 15391 assessed as diameter of inhibition zone at 1 mg/ml after 24 hrs by cup diffusion method (reference value: 17 mm); details: ATCC 15391, 24 h, read-out: DIZ
SK-OV-3 [7] = experiment: Cytotoxicity against human SKOV3 cells; summary of the method: as §3
UACC-257 = experiment: Cytotoxicity against human UACC257 cells; summary of the method: as §2
[8] = Cytotoxicity against human EKVX cells
OVCAR-3 = experiment: Cytotoxicity against human OVCAR3 cells; summary of the method: as §3
786-0 = experiment: Cytotoxicity against human 786-0 cells
SK-OV-3 [9] = experiment: Cytotoxicity against human SKOV3 cells assessed as growth inhibition at 10 uM; details: read-out: GI; summary of the method: as §1
ACHN [10] = experiment: Cytotoxicity against human ACHN cells assessed as growth inhibition at 10 uM; details: read-out: GI
M14 = experiment: Cytotoxicity against human M14 cells
HCC 2998 = experiment: Cytotoxicity against human HCC2998 cells
HOP-62 [11] = experiment: Cytotoxicity against human HOP62 cells
Pseudomonas aeruginosa = experiment: Antibacterial activity against Pseudomonas aeruginosa ATCC 9027 assessed as diameter of inhibition zone at 1 mg/ml after 24 hrs by cup diffusion method (reference value: 16 mm); details: ATCC 9027, 24 h, read-out: DIZ
UACC-62 [12] = experiment: Cytotoxicity against human UACC62 cells assessed as growth inhibition at 10 uM; details: read-out: GI; summary of the method: as §4
HT-29 = experiment: Cytotoxicity against human HT-29 cells
Staphylococcus aureus = experiment: Antibacterial activity against Staphylococcus aureus ATCC 6538P assessed as diameter of inhibition zone at 1 mg/ml after 24 hrs by cup diffusion method (reference value: 15 mm); details: read-out: DIZ
ACHN [13] = experiment: Cytotoxicity against human ACHN cells
UO-31 [14] = experiment: Cytotoxicity against human UO31 cells; summary of the method: as §2
A498 [15] = experiment: Cytotoxicity against human A498 cells
[16] = read-out: LC50 (the source's name)

## N#Cc1c(-c2ccccc2)nc(SCC2CO2)nc1N1CCOCC1 (stereo not given)
NCI-H522
  inhibition of growth at 10 µM: 42.1%
UACC-62 [1]
  GI50: 3.12 µM
  TGI: 75.5 µM
UACC-62 [1]; [16]
  CC50: > 100 µM
MDA-MB-231
  GI50: 10 µM
  TGI: > 100 µM
MDA-MB-231; [16]
  CC50: > 100 µM
SN12C
  GI50: 16.4 µM
  TGI: > 100 µM
SN12C; [16]
  CC50: > 100 µM
CCRF-CEM
  GI50: > 100 µM
  TGI: > 100 µM
CCRF-CEM; [16]
  CC50: > 100 µM
SF-539
  GI50: 19.8 µM
  TGI: > 100 µM
SF-539; [16]
  CC50: > 100 µM
HCT-116
  GI50: 18.4 µM
  TGI: > 100 µM
HCT-116; [16]
  CC50: > 100 µM
CAKI-1
  GI50: 0.635 µM
  TGI: 31.4 µM
CAKI-1; [16]
  CC50: > 100 µM
KM12
  GI50: 27.1 µM
  TGI: > 100 µM
KM12; [16]
  CC50: > 100 µM
PC-3 [2]
  GI50: 22.1 µM
  TGI: > 100 µM
PC-3 [2]; [16]
  CC50: > 100 µM
A549
  GI50: 27.9 µM
  TGI: > 100 µM
A549; [16]
  CC50: > 100 µM
Candida albicans
  zone of inhibition at 1000 µg/mL: 22 mm
UO-31 [3]
  inhibition of growth at 10 µM: 70.5%
SF-268
  GI50: 13 µM
  TGI: > 100 µM
SF-268; [16]
  CC50: > 100 µM
MDA-MB-435
  GI50: 6.71 µM
  TGI: > 100 µM
MDA-MB-435; [16]
  CC50: > 100 µM
HOP-62 [4]
  inhibition of growth at 10 µM: 45.7%
DU-145
  GI50: 13.4 µM
  TGI: > 100 µM
DU-145; [16]
  CC50: > 100 µM
PC-3 [5]
  inhibition of growth at 10 µM: 63.9%
OVCAR-4
  GI50: 85.1 µM
  TGI: > 100 µM
OVCAR-4; [16]
  CC50: > 100 µM
HOP-92
  GI50: 2.44 µM
  TGI: 8.7 µM
HOP-92; [16]
  CC50: > 100 µM
A498 [6]
  inhibition of growth at 10 µM: 115%
RPMI-8226
  inhibition of growth at 10 µM: 52.1%
SNB-19
  GI50: 84.5 µM
  TGI: > 100 µM
SNB-19; [16]
  CC50: > 100 µM
SR
  GI50: 33.3 µM
  TGI: > 100 µM
SR; [16]
  CC50: > 100 µM
Shigella flexneri
  zone of inhibition at 1000 µg/mL: 18 mm
SK-OV-3 [7]
  GI50: 14.1 µM
  TGI: 75.2 µM
SK-OV-3 [7]; [16]
  CC50: > 100 µM
UACC-257
  GI50: 50.7 µM
  TGI: > 100 µM
UACC-257; [16]
  CC50: > 100 µM
[8]
  GI50: 3.65 µM
  TGI: > 100 µM
[8]; [16]
  CC50: > 100 µM
OVCAR-3
  GI50: 4.19 µM
  TGI: 47.8 µM
OVCAR-3; [16]
  CC50: > 100 µM
786-0
  GI50: 2.7 µM
  TGI: 21.3 µM
786-0; [16]
  CC50: > 100 µM
SK-OV-3 [9]
  inhibition of growth at 10 µM: 71.9%
ACHN [10]
  inhibition of growth at 10 µM: 40.8%
M14
  GI50: 11.9 µM
  TGI: > 100 µM
M14; [16]
  CC50: > 100 µM
HCC 2998
  GI50: 0.253 µM
  TGI: 18.2 µM
HCC 2998; [16]
  CC50: > 100 µM
HOP-62 [11]
  GI50: 4.34 µM
  TGI: 75.3 µM
HOP-62 [11]; [16]
  CC50: > 100 µM
Pseudomonas aeruginosa
  zone of inhibition at 1000 µg/mL: 17 mm
UACC-62 [12]
  inhibition of growth at 10 µM: 48.1%
HT-29
  GI50: 36.8 µM
  TGI: > 100 µM
HT-29; [16]
  CC50: > 100 µM
Staphylococcus aureus
  zone of inhibition at 1000 µg/mL: 15 mm
ACHN [13]
  GI50: 3.23 µM
  TGI: > 100 µM
ACHN [13]; [16]
  CC50: > 100 µM
UO-31 [14]
  GI50: 7.57 µM
  TGI: > 100 µM
UO-31 [14]; [16]
  CC50: > 100 µM
A498 [15]
  GI50: 1.06 µM
  TGI: 5.28 µM
A498 [15]; [16]
  CC50: > 100 µM
